We go through 19 compounds from ChEMBL document CHEMBL4219186, “Structure-activity relationships in a new class of non-substrate-like covalent inhibitors of the bacterial glycosyltransferase LgtC” (Bioorg Med Chem, 2018).

In general, Ki refers to a measure of affinity in units of concentration, obtained from inhibition or displacement. By IC50 is commonly meant the concentration that inhibits the measured activity by half. The term inhibition denotes the percentage by which the read-out fell short of the control.

Structures are written as SMILES. The source made the active and inactive calls. No cut-off for these calls is given here.

The target in data set [1] is T1, LgtC (Neisseria meningitidis) (UniProt Q93EK7).
T1 sequence (whole entry): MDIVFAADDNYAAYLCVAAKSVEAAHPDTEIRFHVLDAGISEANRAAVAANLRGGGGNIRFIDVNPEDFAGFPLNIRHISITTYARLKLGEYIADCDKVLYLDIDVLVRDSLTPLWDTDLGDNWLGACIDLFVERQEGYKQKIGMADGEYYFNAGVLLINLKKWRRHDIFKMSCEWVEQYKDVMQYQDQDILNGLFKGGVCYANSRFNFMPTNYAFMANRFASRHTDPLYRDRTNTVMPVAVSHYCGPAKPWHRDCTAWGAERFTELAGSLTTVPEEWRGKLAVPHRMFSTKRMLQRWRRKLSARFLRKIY
As to the kind of experiment: Inhibition of recombinant Neisseria meningitidis glycosyltransferase LgtC assessed as ratio of Kinact/Ki using UDP-Gal/lactose as substrate preincubated for 20 mins with UDP-Gal followed by lactose addition measured after 20 mins in presence of MnCl2. The method in brief: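 Kinetic parameters from LgtC activity at ranges of inhibitor (0-50 up to 0-250 µM) after 0, 5, 10 and 20 min pre-incubation. Activity, as % of DMSO control, was plotted against pre-incubation time and fitted exponentially to give Kobs. Kobs was then fitted against [I] with the hyperbolic equation to obtain kinact and Ki. Triplicate.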

Data set [2] has as its target T2, LgtC (Neisseria meningitidis, UniProt Q93EK7).
T2 sequence (Q93EK7 whole entry): T1 sequence (whole entry)
As to the kind of experiment: (§1) Inhibition of recombinant Neisseria meningitidis glycosyltransferase LgtC using UDP-Gal/lactose as substrate preincubated for 20 mins with UDP-Gal followed by lactose addition measured after 20 mins in presence of MnCl2. The method in brief:
(§2)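 Dose-response with DTT-activated recombinant N. meningitidis LgtC at 20-50% donor turnover. Pre-incubation was 20 min at 30 °C with inhibitor (0.1-50 up to 0.1-250 µM, 10% DMSO), UDP-Gal 28 µM, MnCl2 5 mM, CIP 10 U/mL, CEL 1 mg/mL and Triton 0.01% in 13 mM HEPES pH 7.0. Lactose 2 mM was then added for 20 min at 30 °C. Malachite Green A620 read-out; triplicate, mean ± SD.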

The target in data set [3] is T1, LgtC (Neisseria meningitidis). The description is as §1. Summed up: as §2
For data set [4], the target named is T2, LgtC. As to the kind of experiment: Inhibition of recombinant Neisseria meningitidis glycosyltransferase LgtC using UDP-Gal/lactose as substrate preincubated for 20 mins with UDP-Gal followed by lactose addition measured after 20 mins in presence of MnCl2 by malachite green dye based colorimetric assay. Summed up: as §2
The target of data set [5] is T1, LgtC (Neisseria meningitidis). As to the kind of experiment: Inhibition of recombinant Neisseria meningitidis glycosyltransferase LgtC using UDP-Gal/lactose as substrate at 25 uM preincubated for 30 mins with UDP-Gal followed by lactose addition measured after 20 mins in presence of MnCl2 and calf intestinal phosphatase by malachite green dye based enzyme-coupled colorimetric assay relative to control. The method in brief: (§3)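 Recombinant N. meningitidis LgtC, activated with 10 mM DTT (1:1, 30 min, 30 °C) and set to 20-50% UDP-Gal turnover. It was pre-incubated 30 min at 30 °C with 25 or 50 µM inhibitor in 13 mM HEPES pH 7.0 containing UDP-Gal 28 µM, MnCl2 5 mM, CIP 10 U/mL, CEL 1 mg/mL, Triton 0.01% and 10% DMSO. Lactose 2 mM was then added for 20 min at 30 °C. Malachite Green read at A620; activity taken against a DMSO control.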

The target in data set [6] is T2, LgtC. Kind of data set: Inhibition of recombinant Neisseria meningitidis glycosyltransferase LgtC using UDP-Gal/lactose as substrate preincubated for 30 mins with UDP-Gal followed by lactose addition measured after 20 mins in presence of MnCl2 and calf intestinal phosphatase by malachite green dye based enzyme-coupled colorimetric assay relative to control. The method in brief:
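IC50 set-up using DTT-activated recombinant N. meningitidis LgtC at 20-50% donor turnover. Enzyme was pre-incubated 30 min at 30 °C with inhibitor (0.1-100 or 0.1-50 µM, 10% DMSO), UDP-Gal 28 µM, MnCl2 5 mM, CIP 10 U/mL, CEL 1 mg/mL and Triton 0.01% in 13 mM HEPES pH 7.0. Lactose 2 mM was added for 20 min at 30 °C, then read by Malachite Green phosphate detection at 620 nm.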

Data set [7] addresses T1, LgtC (Neisseria meningitidis). Kind of data set: Inhibition of recombinant Neisseria meningitidis glycosyltransferase LgtC using UDP-Gal/lactose as substrate at 50 uM preincubated for 30 mins with UDP-Gal followed by lactose addition measured after 20 mins in presence of MnCl2 and calf intestinal phosphatase by malachite green dye based enzyme-coupled colorimetric assay relative to control. Summed up:
as §3

Data set [8] deals with Haemophilus influenzae. As to the kind of experiment: Potentiation of human serum-induced killing of Haemophilus influenzae R2866 at 100 uM in presence of 30% v/v human serum pre-incubated for 1 hr followed by drug removal and re-plating of colonies for 24 hrs by bacterial viable count method. It counts as functional, organism-based. Summed up:
(§4)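 Overnight R2866 sBHI culture, diluted to OD590 0.7, was exposed 1 h at 37 °C to 30% v/v normal human serum plus inhibitor (50 or 100 µM); the control received 30% serum alone. Serum and compound were removed by centrifugation and two sBHI washes. Cells were serially diluted and plated on chocolate agar (24 h, 37 °C, 5% CO2) for viable counts. Triplicate, mean.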

Data set [9] concerns Haemophilus influenzae. As to the kind of experiment: Growth inhibition of Haemophilus influenzae R2866 up to 100 uM incubated for 1 hr followed by drug removal and re-plating of colonies for 24 hrs by bacterial viable count method. It counts as organism-based. As to conditions: in vivo. The method in brief:
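H. influenzae R2866 was grown overnight in supplemented BHI at 37 °C, 180 rpm, then diluted to OD590 0.7. Cells were exposed 1 h at 37 °C to compound (0-200 µM; final DMSO 10%) or DMSO. They were centrifuged, washed twice with sBHI, serially diluted and plated on chocolate agar (24 h, 37 °C, 5% CO2) for viable counts. Triplicate, mean; unpaired t-test.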

Data set [10] relates to Haemophilus influenzae. As to the kind of experiment: Toxicity against Haemophilus influenzae R2866. Conditions: in vivo. The format is organism-based.
Data set [11] has as its system Haemophilus influenzae. As to the kind of experiment: Potentiation of human serum-induced killing of Haemophilus influenzae R2866 at 50 uM in presence of 30% v/v human serum pre-incubated for 1 hr followed by drug removal and re-plating of colonies for 24 hrs by bacterial viable count method. The format is functional, organism-based. The method in brief:
as §4

Take `O=C1/C(=C\c2ccc(OCc3ccccc3)cc2)C(C(F)(F)F)=NN1c1ccccc1`: in [1], the Ratio is 238 M⁻¹ s⁻¹. In addition, the Ki on LgtC [2] amounted to 4.7 µM. Besides, in [3], the Kinact turned out to be 0.0011 s⁻¹. In addition, the IC50 at LgtC [4] is 3.3 µM.

As to `COc1ccc(/C=C2\C(=O)N(c3ccccc3)N=C2C)cc1Br`, the inhibition in [5] was 33%; in data set [7] it was 43%. The IC50 at LgtC [6] was > 50 µM.

Take `O=C1/C(=C\c2cccc(OCc3ccccc3)c2)C(C(F)(F)F)=NN1c1ccccc1`: the outcome in the data set with Haemophilus influenzae [8] was inactive. Moreover, the entries for the “growth inhibition (GI)” value with Haemophilus influenzae [9] and in the data set with Haemophilus influenzae [10] were “Non-Toxic” and “Toxic”, respectively. For the same compound, the Ratio in data set [1] amounted to 36 M⁻¹ s⁻¹. The Ki at LgtC [2] worked out at 50 µM. In addition, the Kinact in [3] was 0.0018 s⁻¹. Besides, the IC50 on LgtC [6] is 18 µM; on LgtC [4], 38 µM.

Take `CCOC(=O)CC1=NN(c2ccccc2)C(=O)/C1=C\c1ccc(OC)c(Br)c1`: the inhibition in data set [5] was 32%; in data set [7], 67%.

As for `CC1=NN(c2ccccc2)C(=O)/C1=C\c1ccccc1C(F)(F)F`, the outcome in the data set on Haemophilus influenzae [8] was inactive. In addition, the “growth inhibition (GI)” value was “Non-Toxic” in the data set on Haemophilus influenzae [9] and “Toxic” in the data set with Haemophilus influenzae [10].

Regarding `COc1ccc(/C=C2\C(=O)N(c3ccccc3)N=C2C(F)(F)F)cc1`, in [1], the Ratio amounted to 80 M⁻¹ s⁻¹. Also, at LgtC [2], the Ki is 19 µM. Also, the Kinact in data set [3] worked out at 0.0015 s⁻¹. The IC50 at LgtC [4] is 8.9 µM.

As to `O=C1/C(=C\c2ccc(Cl)cc2)C(C(F)(F)F)=NN1c1ccccc1`, the Ratio in data set [1] is 18 M⁻¹ s⁻¹. On LgtC [2], the inhibition constant Ki amounted to 49 µM. Further, in data set [3], the Kinact came out at 0.0009 s⁻¹. Further, the IC50 on LgtC [6] was 25 µM; at LgtC [4] it was 80 µM.

For the compound `COc1ccc(/C=C2\C(=O)N(c3cccc(C(=O)NCCO)c3)N=C2C(F)(F)F)cc1Br`, the IC50 on LgtC [6] came to 4.3 µM.

Turning to `COc1ccc(/C=C2\C(=O)N(c3ccccc3)N=C2C(=O)O)cc1Br`, the figures for the inhibition in data set [5] and in [7] were 35% and 58%, respectively.

As for `O=C1/C(=C\c2ccc(O)cc2)C(C(F)(F)F)=NN1c1ccccc1`, the Ratio in [1] stood at 370 M⁻¹ s⁻¹. Also, at LgtC [2], the Ki was 6.8 µM. Besides, in data set [3], the Kinact worked out at 0.0025 s⁻¹. In addition, on LgtC [4], the IC50 is 5.8 µM.

With `O=C1/C(=C\c2cccc(Cl)c2)C(C(F)(F)F)=NN1c1ccccc1`, the Ratio in data set [1] came out at 18 M⁻¹ s⁻¹. Further, the Ki at LgtC [2] was found to be 88 µM. Moreover, the Kinact in data set [3] worked out at 0.0016 s⁻¹. The IC50 on LgtC [4] is 64 µM.

Consider `CCOC(=O)C1=NN(c2ccccc2)C(=O)/C1=C\c1ccc(OC)c(Br)c1`, for which the inhibition in data set [5] is 61%; in data set [7] it was 66%.

`COc1ccc(/C=C2\C(=O)N(c3ccc(C(=O)O)cc3)N=C2C(F)(F)F)cc1Br`: at LgtC [6], the IC50 is 2.9 µM.

For `COc1ccc(/C=C2\C(=O)N(Cc3ccccc3)N=C2C(F)(F)F)cc1Br`, at LgtC [6], the IC50 worked out at 12 µM.

With `COc1ccc(/C=C2\C(=O)N(c3cccc(C(=O)O)c3)N=C2C(F)(F)F)cc1Br`, the IC50 on LgtC [6] amounted to 3 µM.

On to `CCOC(=O)c1ccccc1/C=C1\C(=O)N(c2ccccc2)N=C1C(F)(F)F`, for which the IC50 on LgtC [6] was > 100 µM.

With `O=C1/C(=C\c2ccccc2)C(C(F)(F)F)=NN1c1ccccc1`, in data set [1], the Ratio came out at 13 M⁻¹ s⁻¹. The inhibition constant (Ki) at LgtC [2] turned out to be 153 µM. In data set [3], the Kinact was found to be 0.002 s⁻¹. Besides, the values for the IC50 at LgtC [6] and on LgtC [4] were 28 µM and 63 µM, respectively.

Consider `COc1ccc(/C=C2\C(=O)N(c3ccccc3)N=C2C(N)=O)cc1Br`, for which the values for the inhibition in [5] and in [7] were 31% and 39%, respectively.

Regarding `COc1ccc(/C=C2\C(=O)N(c3ccccc3)N=C2C(F)(F)F)cc1Br`, the result in the data set with Haemophilus influenzae [11] was inactive. Further, the inhibition in data set [5] was determined as 80%; in data set [7], 84%. The “growth inhibition (GI)” value in the data set with Haemophilus influenzae [9] is given as “Non-Toxic”. In addition, the Ratio in data set [1] was determined as 163 M⁻¹ s⁻¹. In addition, at LgtC [2], the Ki turned out to be 7.1 µM. In data set [3], the Kinact is 0.0012 s⁻¹. In addition, the IC50 on LgtC [6] turned out to be 3.1 µM; on LgtC [4], 6.4 µM.
